Screens deposited in PubChem by The Scripps Research Institute Molecular Screening Center.
GAA850 FXN act: FXN promoter activators, primary screen, cell-based, luciferase luminescence, HEK293 lucGAA850. AID 540364, 2011. activation, % at 6 µM. 360,000 compounds, 0.56% hits. HEK293 lucGAA850 FXN promoter luciferase reporter, 24 h; percent of 10 µM SAHA response;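 active = activation above the average of all compounds screened plus 3 SD, cutoff fixed separately per campaign, cut at about 7.5% in these data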;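 also: 0% = DMSO wells and 100% = 10 µM SAHA wells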
HTR2A ag: mouse Htr2a agonists via beta-arrestin recruitment, primary screen, cell-based, luminescence. 5-hydroxytryptamine receptor 2A (Mus musculus), P35363. CHO-K1 mHTR2A beta-arrestin complementation; percent of 30 µM serotonin response. activation, % at 7.6 µM. 360,000 compounds, 0.66% hits. AID 624169, 2012;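 active = activation above a run cutoff, the mean activation of all tested compounds plus 3 SD, cut at about 14% in these data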;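 also: 0% = plate median of compound wells and 100% = 30 µM serotonin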
MC4R barr agon: MC4R agonists recruiting beta-arrestin, primary screen, cell-based, luminescence, agonist arm of biased-ligand search; Melanocortin receptor 4 (Homo sapiens), P32245; U2OS MC4R beta-arrestin complementation; percent of melanotan II response, DMSO zero; activation, % at 8.9 µM; 360,000 compounds, 0.98% hits; AID 540308, 2011;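 active = activation above a per-plate cutoff, the mean activation of sample wells on that plate plus 3 SD, cut at about 8% in these data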
Target sequence (P32245 whole entry, looked up): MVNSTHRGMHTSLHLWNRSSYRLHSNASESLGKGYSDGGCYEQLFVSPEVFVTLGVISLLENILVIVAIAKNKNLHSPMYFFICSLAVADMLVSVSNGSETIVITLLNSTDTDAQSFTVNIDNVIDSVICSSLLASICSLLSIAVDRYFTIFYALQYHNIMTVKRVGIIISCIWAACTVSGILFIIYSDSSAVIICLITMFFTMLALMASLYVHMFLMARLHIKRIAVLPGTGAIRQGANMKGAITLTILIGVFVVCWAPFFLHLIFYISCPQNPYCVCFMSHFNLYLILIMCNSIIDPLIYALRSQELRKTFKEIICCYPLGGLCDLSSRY
AHR act: AHR activators, primary screen, cell-based, luminescence, luciferase reporter, human; Aryl hydrocarbon receptor (Homo sapiens), P35869; AHR-responsive luciferase reporter cells; activation, % at 5 µM; 320,000 compounds, 2.5% hits; AID 2796, 2010; in the data active = activation above about 47%;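 also: 0% = vehicle wells and 100% = reference agonist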
MC4R antag cAMP: MC4R antagonists of cAMP signaling, primary screen, cell-based, TR-FRET, antagonist arm of biased-ligand search; MC4R-expressing cells, MTII-stimulated cAMP, LANCE TR-FRET; inhibition, % at 6.5 µM; 360,000 compounds, 0.48% hits; AID 540295, 2011;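 active = inhibition above its plate's cutoff, the mean of tested wells on that plate plus 3 SD, cut at about 29% in these data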;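 also: 0% = Melanotan II alone and 100% = Melanotan II plus saturating MCL0020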
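Material: human MC4R-expressing U2OS cells. Probe or stimulus: Melanotan II challenge. Dosing: 6.5 µM single dose. Times: 30-min compound, 1-h challenge, 1-h detection, room temperature. Technique: TR-FRET with Eu-cAMP and labeled anti-cAMP, 671 nm. Replication: singlicate.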
U2OS cAMP counter: nonselective cAMP signaling inhibitors, parental cells, counter-screen for MC4R biased antagonist project, cell-based, TR-FRET, U2OS, forskolin, triplicate; shares compounds with MC4R antag cAMP; LANCE TR-FRET; inhibition, % at 6.5 µM; 1,600 compounds, 26% hits; AID 602193, 2012;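 active = mean inhibition over triplicates above the low-control well mean plus 3 SD, set per campaign, cut at about 13% in these data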;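 also: signal is single emission at 671 nm which falls as cellular cAMP rises; 0% = forskolin-stimulated wells and 100% = buffer without forskolin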
MC4R antag conf: MC4R cAMP antagonists, retest, confirmation, cell-based, TR-FRET; shares compounds with MC4R antag cAMP; MC4R-expressing cells, MTII-stimulated cAMP; inhibition, % at 6.5 µM; 1,600 compounds, 27% hits; in the data active = inhibition above about 29%;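 also: 0% = agonist stimulated wells alone and 100% = agonist stimulated wells plus saturating reference antagonist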
* marks the source's active call; other numbers are inactive results; . = no result given. Only some compounds are listed: those with a hit (about 4.7% of all), similar ones and a draw of the others.

SMILES	GAA850 FXN act	HTR2A ag	MC4R barr agon	AHR act	MC4R antag cAMP	U2OS cAMP counter	MC4R antag conf
O=C(CCCCCn1c(=S)[nH]c2cc3c(cc2c1=O)OCO3)N1CCN(c2ccccc2)CC1	0	7	2	2	18	.	.
Cc1ccccc1OCC(=O)Nc1sc(C(=O)Nc2cccc(C)c2C)c(C)c1C#N	0	6	0	0	105*	2	-3
COc1ccc(-c2csc(NC(=O)c3ccccc3C(=O)O)n2)cc1	-2	-2	-2	0	3	.	.
Cc1cc(=O)[nH]c(N/N=C/c2c(F)c(F)c(F)c(F)c2F)n1	0	-2	0	1	29*	14*	20
COC(=O)[C@@]12C[C@@H](CC(=O)N3CCN(C(=O)c4ccco4)CC3)C(=O)N(Cc3cccc4ccccc34)C1=CCC(C)(C)C2	.	-4	.	.	.	.	.
CN(C)C(=O)c1cn(-c2ccc(Cl)cc2)c(=O)c2ccccc12	-2	-1	-2	5	32*	-1	-15
CC(Oc1ccccc1)C(=O)Nc1nc(-c2ccccn2)cs1 (stereo not given)	-1	1	-1	.	-1	.	.
N=c1c2c(ncn1Cc1ccco1)Oc1cc(O)ccc1C2c1ccccc1 (stereo not given)	0	-6	0	-1	33*	-1	-1
COc1cc(OC)c(OC)cc1CNC(=O)CCN1C(=O)c2cccc([N+](=O)[O-])c2C1=O	-2	8	0	0	32*	5	13
C[C@H]1CN([C@@H](C)CO)C(=O)c2cc(Br)cnc2O[C@H]1CN(C)Cc1ccc(Oc2ccccc2)cc1	-2	-7	0	.	9	.	.
C=CCc1cccc(/C=N/NC(=O)CNc2cccc3ccccc23)c1O	0	-4	0	42	10	.	.
COc1ccc(NC(=O)c2ccc(Cn3cc(Cl)cn3)cc2)cc1	1	-9	-1	9	-4	.	.
CCc1nc2ccc(C(=O)NCc3ccc4c(c3)OCO4)cn2c1N(CCC(C)C)CCN(C)C	-4	-1	-1	.	31*	1	47*
O=C(COC(=O)C(Cc1ccccc1)NC(=O)c1cccs1)NCc1ccccc1 (stereo not given)	-1	6	2	2	30*	8	21
O=C(NCCc1csc(-c2ccccc2)n1)c1c(F)cccc1Cl	2	-2	-2	34	31*	-2	0
O=C(N[C@@H]1CC[C@@H](CCn2cc(-c3ccccc3)nn2)O[C@@H]1CO)c1cnccn1	.	-6	.	.	.	.	.
CN(/N=C/c1cc(Cl)cc(Cl)c1O)c1c(Cl)cccc1[N+](=O)[O-]	-1	-7	0	11	30*	-4	12
COc1ccc(-c2csc3ncnc(N4CCN(c5ccccc5Cl)CC4)c23)cc1	-1	7	-2	4	29*	-1	29*
COc1ccccc1NC(=O)c1ccccc1NC(=O)c1cc(Cl)ccc1NC(=O)c1ccco1	-2	-3	3	41	11	.	.
Cc1ccc(N2CCN(C(=O)c3cccc([N+](=O)[O-])c3)CC2)cc1Cl	0	-4	0	-5	33*	0	-10
CCCc1ccc(C(O)c2ncc(-c3ccccc3F)[nH]2)cc1 (stereo not given)	1	2	4	.	9	.	.
Cc1cccc(OCC(=O)Nc2ccc3c(c2)nc(CN2CCCCC2)n3C)c1	-6	-7	1	1	32*	-1	-16
C#CC(=O)N(c1ccc(OC)cc1OC)C(C(=O)NC1CCCC1)c1cccs1 (stereo not given)	-15	-5	9.0*	-3	43*	-38	42*
O=C(N/N=C\c1cccs1)c1ccccc1-n1cccc1	0	-3	-3	44	-3	.	.
COc1ccc(-n2nnnc2S(=O)(=O)CC(=O)N2CCCCC2)cc1	-1	3	-1	1	39*	6	51*
SMILES	GAA850 FXN act	HTR2A ag	MC4R barr agon	AHR act	MC4R antag cAMP	U2OS cAMP counter	MC4R antag conf
O=C(Nc1cc(Cl)ccc1-n1cncn1)c1cc(F)c(F)c(F)c1F	2	3	1	56*	31*	24*	50*
O=S(=O)(Nc1ccccc1)c1ccc(-c2csnn2)cc1	1	-2	-1	1	-6	.	.
COc1cc(S(=O)(=O)n2ccc(C)n2)ccc1Cl	0	-5	0	-1	29*	1	-7
C/C(=N\NC(=O)C1COc2ccccc2O1)c1ccc(Cl)s1 (stereo not given)	0	0	5	7	12	.	.
S=c1[nH]nc(SCc2ccccc2)c2[nH]cnc12	5	-7	-3	.	8	.	.
CCN(CC)C(=O)CCCc1c[nH]c2ccccc12	2	-3	1	-1	32*	1	-11
O=C(O)C1CCN(c2nc(-c3ccccc3)nc3c2oc2ccccc23)CC1	-1	0	-4	7	17	.	.
CCSc1nnc(NC(=O)c2cnccn2)s1	.	.	.	20	.	.	.
O=c1[nH][nH]c(=O)c2nc(Nc3ccccc3)ncc12	1	0	-1	.	9	.	.
C[C@H](CO)N1C[C@H](C)[C@@H](CN(C)C(=O)NC2CCCCC2)Oc2c(NC(=O)Nc3ccc(C(F)(F)F)cc3)cccc2C1=O	-7	9	0	-2	30*	2	18
CC(C)Cn1nc(C(=O)NCc2ccccc2CN2CCCC2)c2ccccc2c1=O	0	-9	-4	1	0	.	.
COc1ccc(-c2csc(Nc3cccnc3)n2)cc1OC	4	2	0	-18	3	.	.
Cc1ccc(-c2cn3cccnc3n2)cc1NC(=O)c1cccs1	1	5	2	30	30*	-5	-15
COc1ccc(-n2cccc2/C=C2\C(=N)N3N=C(C(C)C)SC3=NC2=O)cc1	0	8	-2	11	47*	1	8
